Test results as given in ChEMBL document CHEMBL1158346, “Synthesis and antioxidant potential of novel synthetic benzophenone analogues” (Eur J Med Chem, 2009).
Calls of active or inactive are those of the source. The rule behind the calls is not given here.

Assays:
[1] = Antioxidant activity assessed as Fe2+ formation per nmol of compound by FRAP assay; assay type: functional
In short: (§1)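 FRAP method: working reagent of acetate buffer, TPTZ solution and FeCl₃·6H₂O solution (25:2.5:2.5 by volume), warmed 30 min at 37 °C before addition. Absorbance read after 30 min at 30 s intervals. Trolox as reference antioxidant. Output is the antioxidant ratio, nmol Fe²⁺ per nmol compound, mean ± SD, n = 3.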

[2] = Antioxidant activity assessed as Fe2+ formation per nmol of compound by FRAP assay relative to trolox; assay type: functional; in short: as §1
MCF7 [3] = assay: Cytotoxicity against human MCF7 cells after 48 hrs by MTT assay; assay type: functional, cell-based; settings: MCF7, 48 h
In short: (§2)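 Cells seeded at 1 ×10⁴ per well and allowed 24 h, then exposed 48 or 72 h. Medium replaced with fresh medium containing MTT at 0.5 mg/ml final, 3 h at 37 °C. MCF7 in phenol red-free RPMI-1640 with 10% FBS; hTERT-HME1 in RPMI-1640/mammary epithelial growth medium 90:10. IC₂₀ and IC₅₀ are means of 8 assays ± SD.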

[4] = Cytotoxicity against hTERT-HME1 cells after 72 hrs by MTT assay; assay type: cell-based, Homo sapiens; settings: for IC50: Homo sapiens, HME1, 72 h; for IC20 at 72 h: human, hTERT-HME1 cells; in short: as §2
MCF7 [5] = assay: Cytotoxicity against human MCF7 cells after 72 hrs by MTT assay; assay type: functional, cell-based; settings: MCF7, 72 h; in short: as §2
[6] = Cytotoxicity against hTERT-HME1 cells after 48 hrs by MTT assay; assay type: cell-based, Homo sapiens; settings: for IC50: Homo sapiens, HME1, 48 h; for IC20 at 48 h: human, hTERT-HME1 cells; in short: as §2
[7] = Antioxidant activity in 2',7'-dichlorodihydrofluorescein diacetate-treated hTERT-HME1 cells assessed as reduction of H2O2 production at 100 uM during after 24 hrs by FACS analysis; assay type: functional, Homo sapiens; set-up: scale not given: the % may be the effect or the level left
In short: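 Mammary cells seeded at 0.75 ×10⁶ per 100-mm dish. Exposed to test agent or Trolox at […] (unit as printed) for 4, 8, 12, 24 and 48 h. Loaded with H₂DCFDA 15 min at 37 °C. Detached plus adherent cells resuspended in PBS; DCF read in FL1 on a FACScan. Output is the ratio of treated to DMSO-control fluorescence, mean ± SD, n = 3.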

| SMILES | Activity [1] | Ratio [2] | IC20 (MCF7 [3]) | IC50 (MCF7 [3]) | IC50 [4] | IC20 at 72 h [4] | IC20 (MCF7 [5]) | IC50 (MCF7 [5]) | IC50 [6] | IC20 at 48 h [6] | Activity [7] |
| --- | --- | --- | --- | --- | --- | --- | --- | --- | --- | --- | --- |
| O=C(c1ccc(O)c(O)c1)c1ccc2sc(=O)[nH]c2c1 | 6.1 nmol | 2 | 12.1 µM | 43.6 µM | 116 µM | 33.8 µM | 8.3 µM | 28.1 µM | 155 µM | 43.5 µM | – |
| Cc1c(C)c2c(c(C)c1O)CCC(C)(C(=O)O)O2 (stereo not given) [TROLOX] | – | – | – | – | – | – | – | – | – | – | 20% |
| O=C(c1ccc(O)cc1)c1ccc2sc(=O)[nH]c2c1 | inactive | – | 44.5 µM | 121 µM | 111 µM | 78.4 µM | 37.8 µM | 95.9 µM | 109 µM | 73.1 µM | – |
